Data as given in ChEMBL document CHEMBL4007404, “Identification of High-Potency Human TLR8 and Dual TLR7/TLR8 Agonists in Pyrimidine-2,4-diamines” (J Med Chem, 2017).
The source made the active and inactive calls. The rule behind the calls is not given here.

How the values were obtained:
[1] = target: T1, Toll-like receptor 8 (Homo sapiens) (UniProt Q9NR97); experiment: Agonist activity at TLR8 in human CD141 positive conventional dendritic cells assessed as upregulation of CD80 expression after 16 hrs by efluor 780 dye based flow cytometry
T1 sequence (whole entry): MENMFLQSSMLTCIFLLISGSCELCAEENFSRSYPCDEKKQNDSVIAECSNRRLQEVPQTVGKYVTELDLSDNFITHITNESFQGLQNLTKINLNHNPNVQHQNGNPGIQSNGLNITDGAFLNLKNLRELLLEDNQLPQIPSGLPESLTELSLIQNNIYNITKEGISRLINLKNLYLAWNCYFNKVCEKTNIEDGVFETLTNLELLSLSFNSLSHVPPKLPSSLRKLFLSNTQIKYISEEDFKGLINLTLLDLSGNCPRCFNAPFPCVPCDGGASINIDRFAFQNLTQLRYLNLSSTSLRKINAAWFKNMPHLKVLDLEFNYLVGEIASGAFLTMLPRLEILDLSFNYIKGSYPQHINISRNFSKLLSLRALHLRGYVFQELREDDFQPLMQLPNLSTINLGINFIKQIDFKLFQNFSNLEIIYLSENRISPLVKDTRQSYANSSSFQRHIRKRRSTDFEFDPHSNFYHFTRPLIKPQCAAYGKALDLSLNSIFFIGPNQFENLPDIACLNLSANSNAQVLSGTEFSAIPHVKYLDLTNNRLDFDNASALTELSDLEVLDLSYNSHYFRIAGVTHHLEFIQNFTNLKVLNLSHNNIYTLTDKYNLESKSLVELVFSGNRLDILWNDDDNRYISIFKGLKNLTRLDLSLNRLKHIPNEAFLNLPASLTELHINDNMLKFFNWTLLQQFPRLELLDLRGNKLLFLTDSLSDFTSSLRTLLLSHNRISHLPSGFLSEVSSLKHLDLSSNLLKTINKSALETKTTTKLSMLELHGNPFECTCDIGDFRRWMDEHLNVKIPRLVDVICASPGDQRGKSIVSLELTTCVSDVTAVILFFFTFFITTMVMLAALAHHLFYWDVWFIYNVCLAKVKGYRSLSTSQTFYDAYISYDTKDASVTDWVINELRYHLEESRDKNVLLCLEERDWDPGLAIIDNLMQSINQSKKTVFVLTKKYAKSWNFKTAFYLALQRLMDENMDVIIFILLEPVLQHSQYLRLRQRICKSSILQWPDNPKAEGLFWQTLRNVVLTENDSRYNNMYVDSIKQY
Outline: (§1)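 Human PBMCs were incubated with serial compound dilutions at 37 °C for 16 h, with DMSO controls. Cells were stained with eFluor780 viability dye, then lineage and DC antibodies plus CD80 PE, and fixed. 250,000 gated events were acquired. pDCs were gated as Live Lin⁻ CD123⁺ CD303⁺ CD304⁺ HLA-DR⁺. cDCs were gated as Lin⁻ CD1c⁺ CD141⁻ CD11c⁺ HLA-DR⁺ or Lin⁻ CD141⁺ CD1c⁻ HLA-DR⁺. Median fluorescence intensity was quantified.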

[2] = target: T1, Toll-like receptor 8 (Homo sapiens); experiment: Agonist activity at TLR8 in human […] conventional dendritic cells assessed as upregulation of CD80 expression after 16 hrs by efluor 780 dye based flow cytometry; outline: as §1
[3] = target: T2, Toll-like receptor 7 (Homo sapiens) (UniProt Q9NYK1); experiment: Agonist activity at TLR7 in human plasmacytoid dendritic cells assessed as upregulation of CD80 expression after 16 hrs by efluor 780 dye based flow cytometry; outline: as §1
T2 sequence (whole entry): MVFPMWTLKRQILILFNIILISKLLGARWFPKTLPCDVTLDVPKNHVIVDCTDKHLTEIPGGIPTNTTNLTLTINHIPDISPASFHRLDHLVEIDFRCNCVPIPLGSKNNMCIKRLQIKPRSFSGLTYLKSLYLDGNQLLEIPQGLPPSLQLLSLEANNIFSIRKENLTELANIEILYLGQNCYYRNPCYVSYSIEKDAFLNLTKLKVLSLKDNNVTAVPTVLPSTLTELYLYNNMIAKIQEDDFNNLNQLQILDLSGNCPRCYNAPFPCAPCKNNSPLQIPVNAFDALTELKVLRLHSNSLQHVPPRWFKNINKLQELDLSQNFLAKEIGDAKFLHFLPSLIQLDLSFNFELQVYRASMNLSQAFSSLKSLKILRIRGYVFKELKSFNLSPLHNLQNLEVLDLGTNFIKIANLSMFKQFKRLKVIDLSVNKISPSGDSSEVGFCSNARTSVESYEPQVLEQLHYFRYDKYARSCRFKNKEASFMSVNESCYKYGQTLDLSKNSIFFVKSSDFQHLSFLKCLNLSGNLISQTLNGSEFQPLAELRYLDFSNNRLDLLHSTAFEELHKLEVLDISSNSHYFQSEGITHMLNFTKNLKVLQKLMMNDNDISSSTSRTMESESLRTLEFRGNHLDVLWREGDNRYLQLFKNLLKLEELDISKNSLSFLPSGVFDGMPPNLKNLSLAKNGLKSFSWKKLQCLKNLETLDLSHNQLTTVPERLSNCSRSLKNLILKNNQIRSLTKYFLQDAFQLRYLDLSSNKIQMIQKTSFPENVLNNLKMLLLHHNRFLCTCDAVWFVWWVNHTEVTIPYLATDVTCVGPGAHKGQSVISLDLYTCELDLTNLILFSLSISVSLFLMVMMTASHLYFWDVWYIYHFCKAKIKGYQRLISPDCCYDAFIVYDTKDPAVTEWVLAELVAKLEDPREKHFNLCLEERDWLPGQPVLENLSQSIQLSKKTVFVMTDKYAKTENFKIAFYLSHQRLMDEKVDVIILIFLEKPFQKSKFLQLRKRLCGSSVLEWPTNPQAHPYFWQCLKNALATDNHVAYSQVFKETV

[4] = target: T1, Toll-like receptor 8 (Homo sapiens); experiment: Agonist activity at human TLR8 expressed in HEK293 cells co-expressing secreted alkaline phosphatase assessed as induction of NF-kappaB/AP-1 promoter activity by measuring increase in secreted alkaline phosphatase level by spectrophotometric method; assay type: cell-based
Outline: (§2)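 HEK293 cells stably co-transfected with the relevant human TLR (2, 3, 4, 5, 7, 8 or 9) plus an NF-κB/AP-1-driven secreted alkaline phosphatase reporter, kept in selection medium. Cells at ~10⁵ cells/ml were exposed to graded concentrations of stimuli in 384-well format, liquid-handler assisted. Supernatant sAP was read at 620 nm with an alkaline phosphatase-specific chromogen.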

[5] = target: T2, Toll-like receptor 7 (Homo sapiens); experiment: Inhibition of human TLR7 expressed in HEK293 cells co-expressing secreted alkaline phosphatase assessed as NF-kappaB/AP-1 promoter activity by measuring increase in secreted alkaline phosphatase level at higher concentration by spectrophotometric method; assay type: cell-based
HEK293 = experiment: Cytotoxicity against HEK293 cells expressing human TLR7 or TLR8 at 10^-4M; assay type: cell-based; settings: hek293, 100 µM
[6] = target: T1, Toll-like receptor 8 (Homo sapiens); experiment: Inhibition of human TLR8 expressed in HEK293 cells co-expressing secreted alkaline phosphatase assessed as NF-kappaB/AP-1 promoter activity by measuring increase in secreted alkaline phosphatase level at higher concentration by spectrophotometric method; assay type: cell-based
[7] = target: T2, Toll-like receptor 7 (Homo sapiens); experiment: Agonist activity at human TLR7 expressed in HEK293 cells co-expressing secreted alkaline phosphatase assessed as induction of NF-kappaB/AP-1 promoter activity by measuring increase in secreted alkaline phosphatase level by spectrophotometric method; assay type: cell-based; outline: as §2
[8] = target: Toll-like receptor 5 (Homo sapiens) (UniProt O60602); experiment: Activity at human TLR5 expressed in HEK293 cells co-expressing secreted alkaline phosphatase assessed as induction of NF-kappaB/AP-1 promoter activity by measuring increase in secreted alkaline phosphatase level by spectrophotometric method; assay type: cell-based; outline: as §2
[9] = target: Toll-like receptor 2 (Homo sapiens) (UniProt O60603); experiment: Activity at human TLR2 expressed in HEK293 cells co-expressing secreted alkaline phosphatase assessed as induction of NF-kappaB/AP-1 promoter activity by measuring increase in secreted alkaline phosphatase level by spectrophotometric method; assay type: cell-based; outline: as §2
[10] = target: Toll-like receptor 3 (Homo sapiens) (UniProt O15455); experiment: Activity at human TLR3 expressed in HEK293 cells co-expressing secreted alkaline phosphatase assessed as induction of NF-kappaB/AP-1 promoter activity by measuring increase in secreted alkaline phosphatase level by spectrophotometric method; assay type: cell-based; outline: as §2
[11] = target: Toll-like receptor 4 (Homo sapiens) (UniProt O00206); experiment: Activity at human TLR4 expressed in HEK293 cells co-expressing secreted alkaline phosphatase assessed as induction of NF-kappaB/AP-1 promoter activity by measuring increase in secreted alkaline phosphatase level by spectrophotometric method; assay type: cell-based; outline: as §2
[12] = target: T2, Toll-like receptor 7 (Homo sapiens); experiment: Agonist activity at human TLR7 expressed in HEK293 cells co-expressing secreted alkaline phosphatase assessed as induction of NF-kappaB/AP-1 promoter activity by measuring increase in secreted alkaline phosphatase level at 100 uM by spectrophotometric method; assay type: cell-based
[13] = target: T3, Toll-like receptor 9 (Homo sapiens) (UniProt Q9NR96); experiment: Activity at human TLR9 expressed in HEK293 cells co-expressing secreted alkaline phosphatase assessed as induction of NF-kappaB/AP-1 promoter activity by measuring increase in secreted alkaline phosphatase level by spectrophotometric method; assay type: cell-based; outline: as §2
T3 sequence (whole entry): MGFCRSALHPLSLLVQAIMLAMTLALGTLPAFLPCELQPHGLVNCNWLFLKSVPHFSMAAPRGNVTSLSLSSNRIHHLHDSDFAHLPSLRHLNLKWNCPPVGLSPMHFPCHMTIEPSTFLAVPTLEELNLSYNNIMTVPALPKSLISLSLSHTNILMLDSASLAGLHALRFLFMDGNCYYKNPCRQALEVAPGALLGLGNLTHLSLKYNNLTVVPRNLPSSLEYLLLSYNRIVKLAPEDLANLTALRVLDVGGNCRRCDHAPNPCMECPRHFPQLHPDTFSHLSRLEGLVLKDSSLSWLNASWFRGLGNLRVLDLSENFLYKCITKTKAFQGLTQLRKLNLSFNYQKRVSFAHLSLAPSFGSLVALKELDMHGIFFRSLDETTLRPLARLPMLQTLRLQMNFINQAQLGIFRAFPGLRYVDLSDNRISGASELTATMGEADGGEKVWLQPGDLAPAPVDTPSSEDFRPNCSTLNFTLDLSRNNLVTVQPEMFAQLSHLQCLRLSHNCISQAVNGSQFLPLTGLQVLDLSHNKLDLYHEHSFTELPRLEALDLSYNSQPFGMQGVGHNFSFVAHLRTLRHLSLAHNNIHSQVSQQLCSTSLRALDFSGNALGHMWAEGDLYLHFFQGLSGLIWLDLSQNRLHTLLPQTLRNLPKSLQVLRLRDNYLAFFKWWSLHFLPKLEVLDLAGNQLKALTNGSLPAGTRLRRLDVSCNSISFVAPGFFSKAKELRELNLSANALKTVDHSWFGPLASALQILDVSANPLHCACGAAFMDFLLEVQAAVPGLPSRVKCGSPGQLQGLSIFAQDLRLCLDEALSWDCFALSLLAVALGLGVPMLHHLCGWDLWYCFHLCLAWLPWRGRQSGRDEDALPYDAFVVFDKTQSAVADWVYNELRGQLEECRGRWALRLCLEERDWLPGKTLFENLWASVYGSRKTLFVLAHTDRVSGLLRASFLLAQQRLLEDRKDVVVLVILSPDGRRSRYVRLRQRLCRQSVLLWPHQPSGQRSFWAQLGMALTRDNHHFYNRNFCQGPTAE

Sequence of Toll-like receptor 5 (Homo sapiens) (O60602 whole entry): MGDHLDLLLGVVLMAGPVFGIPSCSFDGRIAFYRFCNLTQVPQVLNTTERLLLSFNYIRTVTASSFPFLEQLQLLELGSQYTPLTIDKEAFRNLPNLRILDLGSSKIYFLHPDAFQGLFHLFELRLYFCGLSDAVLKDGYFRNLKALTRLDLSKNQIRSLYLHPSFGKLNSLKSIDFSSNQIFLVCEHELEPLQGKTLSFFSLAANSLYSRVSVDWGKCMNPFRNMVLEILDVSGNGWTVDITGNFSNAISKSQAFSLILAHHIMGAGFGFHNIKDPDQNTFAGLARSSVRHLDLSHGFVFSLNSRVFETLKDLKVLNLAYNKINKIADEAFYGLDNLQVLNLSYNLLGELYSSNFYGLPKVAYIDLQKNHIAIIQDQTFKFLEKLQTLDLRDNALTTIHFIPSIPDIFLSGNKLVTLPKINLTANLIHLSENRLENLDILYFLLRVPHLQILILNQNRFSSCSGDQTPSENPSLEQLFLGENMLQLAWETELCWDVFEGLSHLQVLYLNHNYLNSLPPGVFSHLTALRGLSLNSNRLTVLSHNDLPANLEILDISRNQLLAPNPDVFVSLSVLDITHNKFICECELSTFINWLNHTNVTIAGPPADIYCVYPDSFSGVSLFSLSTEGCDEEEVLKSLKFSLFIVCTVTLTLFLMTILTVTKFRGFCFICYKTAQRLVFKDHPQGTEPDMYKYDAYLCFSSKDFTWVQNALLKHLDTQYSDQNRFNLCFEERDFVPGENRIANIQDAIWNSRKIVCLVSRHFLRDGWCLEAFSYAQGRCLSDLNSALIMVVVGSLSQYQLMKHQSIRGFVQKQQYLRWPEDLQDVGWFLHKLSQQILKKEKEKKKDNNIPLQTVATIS
Sequence of Toll-like receptor 2 (Homo sapiens) (O60603 whole entry): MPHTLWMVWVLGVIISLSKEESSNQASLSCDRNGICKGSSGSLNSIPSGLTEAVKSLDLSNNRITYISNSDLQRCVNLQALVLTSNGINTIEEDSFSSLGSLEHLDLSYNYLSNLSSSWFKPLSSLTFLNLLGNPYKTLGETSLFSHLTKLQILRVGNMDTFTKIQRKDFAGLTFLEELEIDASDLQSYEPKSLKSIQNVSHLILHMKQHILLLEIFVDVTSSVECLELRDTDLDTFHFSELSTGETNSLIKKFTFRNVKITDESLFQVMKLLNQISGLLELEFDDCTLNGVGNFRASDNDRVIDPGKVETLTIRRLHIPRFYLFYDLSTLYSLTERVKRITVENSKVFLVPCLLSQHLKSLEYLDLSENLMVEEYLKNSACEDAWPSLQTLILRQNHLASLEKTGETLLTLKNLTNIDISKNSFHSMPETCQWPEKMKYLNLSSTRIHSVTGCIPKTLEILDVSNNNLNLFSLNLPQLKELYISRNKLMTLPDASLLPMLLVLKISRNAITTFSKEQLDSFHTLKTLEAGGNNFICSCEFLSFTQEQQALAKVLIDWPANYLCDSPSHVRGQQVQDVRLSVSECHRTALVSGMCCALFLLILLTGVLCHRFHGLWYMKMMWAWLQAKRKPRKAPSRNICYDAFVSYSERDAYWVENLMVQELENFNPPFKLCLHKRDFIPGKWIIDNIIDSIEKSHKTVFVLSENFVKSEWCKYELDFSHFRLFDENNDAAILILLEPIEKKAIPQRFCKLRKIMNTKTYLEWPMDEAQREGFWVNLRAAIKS
Sequence of Toll-like receptor 3 (Homo sapiens) (O15455 whole entry): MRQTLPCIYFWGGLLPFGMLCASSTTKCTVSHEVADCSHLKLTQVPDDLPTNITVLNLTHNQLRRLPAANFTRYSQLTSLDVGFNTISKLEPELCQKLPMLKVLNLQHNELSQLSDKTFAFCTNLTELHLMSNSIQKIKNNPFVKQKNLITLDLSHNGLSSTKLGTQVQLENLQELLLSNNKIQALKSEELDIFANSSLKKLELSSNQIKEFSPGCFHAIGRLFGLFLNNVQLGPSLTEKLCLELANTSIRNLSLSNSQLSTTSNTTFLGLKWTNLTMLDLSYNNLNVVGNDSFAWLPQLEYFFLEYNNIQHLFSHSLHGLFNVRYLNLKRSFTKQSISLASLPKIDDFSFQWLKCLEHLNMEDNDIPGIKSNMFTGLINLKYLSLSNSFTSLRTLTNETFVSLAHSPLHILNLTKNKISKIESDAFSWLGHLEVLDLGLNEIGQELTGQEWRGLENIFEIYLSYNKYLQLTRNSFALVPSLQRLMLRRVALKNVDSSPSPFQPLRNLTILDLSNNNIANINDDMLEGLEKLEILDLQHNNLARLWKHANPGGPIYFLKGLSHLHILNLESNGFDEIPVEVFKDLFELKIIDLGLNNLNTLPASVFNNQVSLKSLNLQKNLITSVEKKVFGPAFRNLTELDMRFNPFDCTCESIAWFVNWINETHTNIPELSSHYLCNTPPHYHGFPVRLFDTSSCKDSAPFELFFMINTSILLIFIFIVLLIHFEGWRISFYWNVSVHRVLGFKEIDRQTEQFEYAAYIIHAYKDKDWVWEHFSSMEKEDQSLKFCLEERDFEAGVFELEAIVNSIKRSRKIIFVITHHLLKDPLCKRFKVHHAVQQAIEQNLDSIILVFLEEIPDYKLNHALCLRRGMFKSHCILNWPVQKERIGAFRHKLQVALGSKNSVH
Sequence of Toll-like receptor 4 (Homo sapiens) (O00206 whole entry): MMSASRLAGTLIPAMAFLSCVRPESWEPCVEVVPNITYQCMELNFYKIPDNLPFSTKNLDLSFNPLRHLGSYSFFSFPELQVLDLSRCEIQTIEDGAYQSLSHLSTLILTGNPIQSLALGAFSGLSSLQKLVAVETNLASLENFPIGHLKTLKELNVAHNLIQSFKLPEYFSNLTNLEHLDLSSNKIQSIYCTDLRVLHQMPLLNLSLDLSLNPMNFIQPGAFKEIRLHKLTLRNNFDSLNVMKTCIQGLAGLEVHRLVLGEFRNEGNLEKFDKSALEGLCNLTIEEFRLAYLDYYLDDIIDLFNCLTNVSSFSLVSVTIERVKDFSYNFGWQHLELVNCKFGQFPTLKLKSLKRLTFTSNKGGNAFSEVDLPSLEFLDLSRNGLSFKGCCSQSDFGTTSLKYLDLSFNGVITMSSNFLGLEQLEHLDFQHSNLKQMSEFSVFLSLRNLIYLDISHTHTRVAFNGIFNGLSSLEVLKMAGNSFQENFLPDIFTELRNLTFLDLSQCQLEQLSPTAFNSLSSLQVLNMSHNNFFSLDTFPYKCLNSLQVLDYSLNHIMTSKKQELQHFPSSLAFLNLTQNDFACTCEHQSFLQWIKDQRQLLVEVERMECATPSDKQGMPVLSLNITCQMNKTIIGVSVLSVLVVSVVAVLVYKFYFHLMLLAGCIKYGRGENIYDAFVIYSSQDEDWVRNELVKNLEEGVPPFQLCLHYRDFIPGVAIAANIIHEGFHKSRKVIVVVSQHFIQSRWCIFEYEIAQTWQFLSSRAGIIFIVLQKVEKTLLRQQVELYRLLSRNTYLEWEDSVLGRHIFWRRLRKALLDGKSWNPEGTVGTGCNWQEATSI

Q: Which results are given for CCCCc1nc2c(N)nc3ccccc3c2n1Cc1ccc(CN)cc1?
A: Activity [1]: Active; Activity [2]: Active; Activity [3]: Active; Activity [4]: Active; inhibition [5]: Active; Activity (HEK293): Non-Toxic; inhibition [6]: Active; Activity [7]: Active

Q: What does the source list for CCCCNc1nc(N)nc(C)c1Cc1ccccc1?
A: Activity [8]: inactive; Activity [9]: inactive; Activity [10]: inactive; Activity [11]: inactive; Activity [12]: inactive; Activity [13]: inactive
